Measured values published in PMC10755797 (The Journal of Biological Chemistry, 2023).
Values joined by “and” are separate entries in the source; they are usually repeats but may differ in a detail not shown here. Identical values can stand only once. “Also recorded” adds a separate entry of the source.

Experiments:
DSS-induced colitis [1] = assay: DSS-induced colitis in mice: DAI score, colon length; format: in vivo; conditions: for improvement of DAI score or disease severity: 1 mg/kg orally every other day; for mice that developed moderate colitis / mice that developed severe colitis: n = 10
In short: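 Female C57BL/6 mice (6–8 weeks), randomized; 3% DSS in distilled water for 5 days, with water-only controls. Test compound or reference JAK inhibitor was given by oral gavage every other day in a pH-adjusted vehicle (80% v/v beta-cyclodextrin:water 1:4, 15% hyaluronic acid, 5% PBS); vehicle-only group. Stool consistency and occult blood were scored daily as DAI 0–3. Colon length was measured at sacrifice on day 5. Mean ± SD; ANOVA with Tukey.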

JAK3 = target: T1, JAK3 (Homo sapiens, UniProt P52333); assay: Kinase-Glo Max kinase assay, purified enzyme; format: biochemical
T1 sequence (P52333 1-1124): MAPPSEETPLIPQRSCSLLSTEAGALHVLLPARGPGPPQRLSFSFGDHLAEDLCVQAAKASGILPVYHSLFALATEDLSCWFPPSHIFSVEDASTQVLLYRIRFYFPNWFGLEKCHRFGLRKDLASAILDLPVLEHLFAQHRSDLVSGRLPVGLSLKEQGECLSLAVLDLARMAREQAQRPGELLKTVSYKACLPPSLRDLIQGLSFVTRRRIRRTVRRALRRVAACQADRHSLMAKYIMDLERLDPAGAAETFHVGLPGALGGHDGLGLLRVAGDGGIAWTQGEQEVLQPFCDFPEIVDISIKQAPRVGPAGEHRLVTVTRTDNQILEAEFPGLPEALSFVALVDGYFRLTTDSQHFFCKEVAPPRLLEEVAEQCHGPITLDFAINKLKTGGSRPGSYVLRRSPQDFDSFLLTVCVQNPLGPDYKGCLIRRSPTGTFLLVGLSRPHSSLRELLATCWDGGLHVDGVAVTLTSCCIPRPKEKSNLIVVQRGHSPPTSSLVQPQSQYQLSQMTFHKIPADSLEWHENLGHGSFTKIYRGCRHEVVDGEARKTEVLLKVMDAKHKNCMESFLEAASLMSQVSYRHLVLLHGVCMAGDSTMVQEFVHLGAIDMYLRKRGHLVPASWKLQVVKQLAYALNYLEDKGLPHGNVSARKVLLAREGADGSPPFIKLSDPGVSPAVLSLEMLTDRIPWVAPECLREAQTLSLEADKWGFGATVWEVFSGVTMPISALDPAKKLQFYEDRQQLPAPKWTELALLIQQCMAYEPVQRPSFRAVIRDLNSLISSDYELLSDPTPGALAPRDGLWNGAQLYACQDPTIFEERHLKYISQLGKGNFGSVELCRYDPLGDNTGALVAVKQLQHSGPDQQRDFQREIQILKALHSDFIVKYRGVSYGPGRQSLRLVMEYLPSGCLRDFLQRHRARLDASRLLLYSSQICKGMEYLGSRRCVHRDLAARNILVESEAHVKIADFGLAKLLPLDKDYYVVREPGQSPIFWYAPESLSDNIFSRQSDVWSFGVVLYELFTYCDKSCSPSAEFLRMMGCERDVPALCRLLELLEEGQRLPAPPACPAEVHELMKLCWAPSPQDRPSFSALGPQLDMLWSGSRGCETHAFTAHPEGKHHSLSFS

JAK2 = JAK2 (Homo sapiens, UniProt O60674); assay: Kinase-Glo Max kinase assay, purified enzyme; format: biochemical
DSS-induced colitis [2] = assay: H&E staining of colon tissues, DSS-induced colitis; format: in vivo, mice
[3] = In vivo metabolite identification by LC-MS in plasma, colon and feces; conditions: mice, 10 mg/kg MMT3-72 orally, 6 h
phosphorylation of STAT3 = assay: Western blot of colon tissues: STAT3 and phosphorylated STAT3; format: in vivo, mice; conditions: DSS-induced colitis, oral MMT3-72
In short: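 Colon tissue came from the DSS colitis study. It was rinsed in cold PBS, homogenized in RIPA buffer, sonicated and centrifuged; protein was measured by BCA. 200 μg total protein per group underwent SDS electrophoresis and transfer to PVDF. Blots were probed overnight at 4 °C with antibodies to JAK2, STAT3, phospho-STAT3 (Tyr705) and GAPDH, then HRP secondary for 1 h at room temperature, and imaged.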

TYK2 = TYK2 (Homo sapiens, UniProt P29597); assay: Kinase-Glo Max kinase assay, purified enzyme; format: biochemical
[4] = In vitro conversion of MMT3-72 to MMT3-72-M2 by colon contents; format: in vitro ADME, mice
In short: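 Fresh colon contents from female C57BL/6 mice (6–8 weeks) were suspended at 10% (w/v) in PBS as an azoreductase source, or boiled to deactivate. Test compound at 0.1 mM final was shaken at 1000 rpm, 37 °C. Aliquots at 0, 1, 2, 4, 6, 24 and 48 h were diluted 10-fold and extracted with acetonitrile. Parent and released metabolite were quantified by LC-MS/MS.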

JAK1 = JAK1 (Homo sapiens, UniProt P23458); assay: Kinase-Glo Max kinase assay, purified enzyme; format: biochemical
[5] = Pharmacokinetic study in mice; format: in vivo
In short: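 Female C57BL/6 mice (6–8 weeks) were dosed orally at 10 mg/kg in the pH-adjusted beta-cyclodextrin/hyaluronic acid/PBS vehicle. Sacrifice at 0.5, 2, 4, 12 and 24 h; cardiac blood for plasma; intestinal tissue homogenized in PBS to 10%; intestinal contents homogenized in PBS. Parent and metabolite were measured by LC-MS/MS (C18, 0.1% formic acid water/acetonitrile gradient, 0.4 ml/min). Detection limit 2 ng/ml or 2 ng/g. n = 3, mean ± SD.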

[6] = single oral dose of radiolabeled fedratinib ref 21; cited from earlier work
[7] = 10 mg/kg orally every other day

JAK2, sequence (O60674 whole entry): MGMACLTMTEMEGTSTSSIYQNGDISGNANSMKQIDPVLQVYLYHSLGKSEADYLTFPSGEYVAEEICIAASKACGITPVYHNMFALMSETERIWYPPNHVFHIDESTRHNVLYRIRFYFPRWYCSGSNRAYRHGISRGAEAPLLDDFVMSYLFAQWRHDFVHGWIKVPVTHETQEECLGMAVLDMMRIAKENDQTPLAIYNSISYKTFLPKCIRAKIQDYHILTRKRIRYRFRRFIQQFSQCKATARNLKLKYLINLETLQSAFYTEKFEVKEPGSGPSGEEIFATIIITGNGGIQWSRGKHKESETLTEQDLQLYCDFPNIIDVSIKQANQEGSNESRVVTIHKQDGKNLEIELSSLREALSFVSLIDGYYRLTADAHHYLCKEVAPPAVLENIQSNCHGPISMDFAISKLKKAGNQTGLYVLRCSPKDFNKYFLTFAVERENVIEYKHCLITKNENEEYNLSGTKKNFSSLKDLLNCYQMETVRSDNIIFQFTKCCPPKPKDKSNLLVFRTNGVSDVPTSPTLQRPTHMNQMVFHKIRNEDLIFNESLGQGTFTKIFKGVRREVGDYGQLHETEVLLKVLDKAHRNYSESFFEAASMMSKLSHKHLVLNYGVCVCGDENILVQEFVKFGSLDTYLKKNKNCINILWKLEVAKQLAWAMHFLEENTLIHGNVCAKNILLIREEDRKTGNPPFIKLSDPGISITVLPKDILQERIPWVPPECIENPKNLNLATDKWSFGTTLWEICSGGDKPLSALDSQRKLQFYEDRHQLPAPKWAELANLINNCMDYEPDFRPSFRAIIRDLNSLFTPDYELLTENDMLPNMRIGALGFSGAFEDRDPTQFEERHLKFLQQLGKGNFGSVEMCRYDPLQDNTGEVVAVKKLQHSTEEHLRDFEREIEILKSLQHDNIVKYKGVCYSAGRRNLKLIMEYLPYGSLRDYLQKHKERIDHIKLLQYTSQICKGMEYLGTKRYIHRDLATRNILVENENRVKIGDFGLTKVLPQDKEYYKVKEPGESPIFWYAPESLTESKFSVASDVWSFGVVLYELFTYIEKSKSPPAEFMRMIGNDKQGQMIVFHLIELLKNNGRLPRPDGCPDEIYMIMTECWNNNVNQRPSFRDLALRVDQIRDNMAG
JAK1, sequence (P23458 whole entry): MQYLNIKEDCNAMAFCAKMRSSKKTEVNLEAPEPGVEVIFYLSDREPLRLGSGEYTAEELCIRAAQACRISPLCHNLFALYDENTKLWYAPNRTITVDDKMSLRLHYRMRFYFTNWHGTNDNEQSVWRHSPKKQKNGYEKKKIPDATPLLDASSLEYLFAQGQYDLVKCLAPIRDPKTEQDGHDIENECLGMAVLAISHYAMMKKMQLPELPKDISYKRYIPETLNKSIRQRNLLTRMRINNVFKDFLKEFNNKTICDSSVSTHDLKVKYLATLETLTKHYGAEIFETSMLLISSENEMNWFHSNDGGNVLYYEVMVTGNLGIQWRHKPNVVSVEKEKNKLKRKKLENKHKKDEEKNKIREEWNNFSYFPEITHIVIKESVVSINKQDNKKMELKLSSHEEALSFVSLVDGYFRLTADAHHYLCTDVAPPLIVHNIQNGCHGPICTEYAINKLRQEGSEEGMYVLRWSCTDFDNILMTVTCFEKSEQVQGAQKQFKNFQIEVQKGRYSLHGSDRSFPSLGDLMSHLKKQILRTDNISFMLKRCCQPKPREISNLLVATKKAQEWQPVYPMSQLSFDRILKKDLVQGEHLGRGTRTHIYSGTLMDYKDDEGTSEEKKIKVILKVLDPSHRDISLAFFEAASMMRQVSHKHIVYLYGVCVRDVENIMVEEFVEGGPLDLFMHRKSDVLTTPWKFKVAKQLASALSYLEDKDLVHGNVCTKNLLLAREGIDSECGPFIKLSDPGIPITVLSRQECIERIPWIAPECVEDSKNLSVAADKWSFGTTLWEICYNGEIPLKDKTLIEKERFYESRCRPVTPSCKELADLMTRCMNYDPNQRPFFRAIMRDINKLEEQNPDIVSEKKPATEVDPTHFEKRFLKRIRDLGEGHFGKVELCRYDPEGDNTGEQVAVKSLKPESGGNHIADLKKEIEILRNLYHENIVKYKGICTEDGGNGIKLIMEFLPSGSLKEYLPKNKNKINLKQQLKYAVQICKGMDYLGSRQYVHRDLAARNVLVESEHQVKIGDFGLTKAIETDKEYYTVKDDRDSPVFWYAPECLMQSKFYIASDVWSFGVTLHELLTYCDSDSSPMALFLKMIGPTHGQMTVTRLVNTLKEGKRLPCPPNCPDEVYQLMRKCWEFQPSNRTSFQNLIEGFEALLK
TYK2, sequence (P29597 whole entry): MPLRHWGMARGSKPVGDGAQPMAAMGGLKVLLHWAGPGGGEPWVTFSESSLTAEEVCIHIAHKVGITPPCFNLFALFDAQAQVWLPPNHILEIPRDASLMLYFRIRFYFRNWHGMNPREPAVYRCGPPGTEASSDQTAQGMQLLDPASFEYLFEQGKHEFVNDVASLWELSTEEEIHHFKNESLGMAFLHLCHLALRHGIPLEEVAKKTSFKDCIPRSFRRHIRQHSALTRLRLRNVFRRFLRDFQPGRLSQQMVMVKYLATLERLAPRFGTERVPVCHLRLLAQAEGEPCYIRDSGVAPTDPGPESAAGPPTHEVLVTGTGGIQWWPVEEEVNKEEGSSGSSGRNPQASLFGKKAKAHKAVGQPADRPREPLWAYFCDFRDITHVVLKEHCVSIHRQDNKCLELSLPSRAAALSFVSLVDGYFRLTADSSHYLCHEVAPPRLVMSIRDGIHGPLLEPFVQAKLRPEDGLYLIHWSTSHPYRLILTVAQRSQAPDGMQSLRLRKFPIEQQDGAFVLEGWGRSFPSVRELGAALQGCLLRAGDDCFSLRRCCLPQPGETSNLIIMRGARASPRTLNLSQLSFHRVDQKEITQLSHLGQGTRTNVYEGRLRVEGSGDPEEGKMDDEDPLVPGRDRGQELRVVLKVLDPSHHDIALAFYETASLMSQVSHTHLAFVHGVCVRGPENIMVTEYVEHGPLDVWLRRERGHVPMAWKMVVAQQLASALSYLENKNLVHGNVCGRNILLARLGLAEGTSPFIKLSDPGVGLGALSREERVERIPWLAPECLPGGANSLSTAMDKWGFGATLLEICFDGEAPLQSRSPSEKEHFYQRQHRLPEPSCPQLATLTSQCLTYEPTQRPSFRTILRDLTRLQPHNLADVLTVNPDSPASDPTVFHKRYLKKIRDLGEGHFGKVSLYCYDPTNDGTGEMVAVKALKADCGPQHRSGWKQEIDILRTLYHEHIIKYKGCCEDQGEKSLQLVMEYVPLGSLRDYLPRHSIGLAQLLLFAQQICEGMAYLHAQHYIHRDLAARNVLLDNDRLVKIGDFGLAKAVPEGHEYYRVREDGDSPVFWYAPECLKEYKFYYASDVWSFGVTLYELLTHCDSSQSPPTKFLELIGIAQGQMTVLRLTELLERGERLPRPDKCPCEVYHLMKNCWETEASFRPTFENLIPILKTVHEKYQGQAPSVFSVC

| IC50 (JAK3) [nM] | IC50 (JAK2; Enzyme IC50 JAK2, 0.1 mM ATP) [nM] | IC50 (TYK2; Enzyme IC50 TYK2, 0.1 mM ATP) [nM] | IC50 (JAK1; Enzyme IC50 JAK1, 0.1 mM ATP) [nM] | SMILES | improvement of DAI score or disease severity (DSS-induced colitis [1]) | improvement of DAI score vs DSS-induced colitis (DSS-induced colitis [1]; 5 mg/kg orally every other day) | recovery of colon length from DSS-induced colitis (DSS-induced colitis [1]; 10 mg/kg) | improvement of DAI score vs DSS-induced colitis (DSS-induced colitis [1]; [7]) | mice that developed severe colitis (DSS-induced colitis [1]; 10 mg/kg) | epithelial loss and infiltration of immune cells (H&E) (DSS-induced colitis [2]; 5 mg/kg) | epithelial loss and infiltration of immune cells (H&E) (DSS-induced colitis [2]; 10 mg/kg) | where detected (plasma, colon tissues, feces), in words [3] | further results |
| --- | --- | --- | --- | --- | --- | --- | --- | --- | --- | --- | --- | --- | --- |
| 5240 | 630 | 4700 | 368 | Cc1cnc(Nc2ccc(OCCOc3ccc(/N=N/c4ccc(C(=O)NCCC(=O)O)cc4)cc3C(=O)O)cc2)nc1Nc1cccc(S(=O)(=O)NC(C)(C)C)c1 [MMT3-72, (E)-2-(2-(4-((4-((3-(N-(tertbutyl)sulfamoyl)phenyl)amino)-5-methylpyrimidin-2-yl)amino)phenoxy)ethoxy)-5-((4-((2-carboxyethyl)carbamoyl)phenyl)diazenyl)benzoic acid] | did not improve DAI score or disease severity | 5 fold | recovered the colon length | 10 fold | no mice | reduced epithelial loss and decreased infiltration of immune cells | reduced epithelial loss and decreased infiltration of immune cells | only detected in the feces | mice that developed moderate colitis (DSS-induced colitis [1]; 5 mg/kg): 10%; mice that developed severe colitis (DSS-induced colitis [1]; 5 mg/kg): no mice; mice that developed moderate colitis (DSS-induced colitis [1]; 10 mg/kg): no mice; phosphorylation of STAT3 in colon tissue (phosphorylation of STAT3): effectively inhibit the phosphorylation of STAT3; also recorded: inhibited the phosphorylation of STAT3; stability in heat-deactivated colon contents ([4]; boiled colon contents, aqueous environment): most MMT3-72 remained intact; MMT3-72 metabolized ([4]; fresh colon contents, within 48 h of incubation): more than 90%; detection in colon/GI tissue or systemic circulation/plasma ([5]; mice, 10 mg/kg MMT3-72 orally): not detected |
| 329 | 26.3 | 91.6 | 10.8 | Cc1cnc(Nc2ccc(OCCO)cc2)nc1Nc1cccc(S(=O)(=O)NC(C)(C)C)c1 [MMT3-72-M2, N-(tert-butyl)-3-((2-((4-(2-hydroxyethoxy)phenyl)amino)-5methylpyrimidin-4-yl)amino)benzenesulfonamide] |  |  |  |  |  |  |  | only detected in the colon tissues and the feces with limited detection in the plasma | IC50 (JAK2; IC50 JAK2 expressed in ng/ml, converted from nM): ~25.7 nM; IC50 (TYK2; IC50 TYK2 expressed in ng/ml, converted from nM): ~89.3 nM; formation of MMT3-72-M2 from MMT3-72 ([4]; fresh colon contents): readily converted from MMT3-72; IC50 (JAK1; IC50 JAK1 expressed in ng/ml, converted from nM): ~10.6 nM; concentration at 12 h ([5]; female, C57BL/6, mouse, colon tissue, po, 10 mg/kg): 131 ng/g and ~285 nM; duration of effective concentrations in colon tissue ([5]; mice, 10 mg/kg MMT3-72 orally): 12 h; Cmax in plasma ([5]; mice, 10 mg/kg MMT3-72 orally, 10 mg/kg): < 8 ng/mL; time after which undetectable in plasma ([5]; mice, 10 mg/kg MMT3-72 orally, limit of detection 2 ng/ml): 4 h |
|  |  |  |  | Cc1cnc(Nc2ccc(OCCN3CCCC3)cc2)nc1Nc1cccc(S(=O)(=O)NC(C)(C)C)c1 [fedratinib] |  |  |  |  |  |  |  |  | excreted in feces unchanged [6]: 23%; fedratinib-derived radioactivity excreted in feces [6]: ~77% |
|  |  |  |  | C[C@@H]1CCN(C(=O)CC#N)C[C@@H]1N(C)c1ncnc2[nH]ccc12 [tofacitinib, reference compound] | did not improve DAI score or disease severity | did not show any improvement in DAI score | recovered the colon length | showed improvement in DAI score | 10% | did not show improvement in epithelial cell loss and infiltration of immune cells | moderate improvement |  |  |
